Laboratory results published in PMC8054679 (Analytical biochemistry, 2020).
“Also recorded” adds a separate entry of the source.

How the values were obtained:
Hsp70 = assay: Western blot of lysate protein levels: Hsp70; assay type: cell-based; settings: compared to vehicle; western blot of treated NanoBiT cells
Procedure, shortened: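 Reporter cells dox-induced overnight, then given test compound for 6 h. Inputs denatured 5 min at 95 °C. Blots blocked 1 h, primary antibody 1:1000 overnight at 4 °C, secondary 1:10000 for 1 h.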

[1] = system: Hsp70-CHIP interaction (myc-LgBiT-IEEVD / SmBiT-CHIP-FLAG); assay type: cell-based; settings: for effect on NanoBiT luminescence, single dose: 5 μM, 6 hours, mean ± SD (n=3)
Procedure, shortened: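 Stable reporter cells induced overnight with dox 100 μg/mL in 96-well plates. Peptides (DMSO-dissolved) given at 10 µM for 1 h; small-molecule inhibitors given at 5 µM for 6 h. Live-cell substrate added in Opti-Mem, 5 min dark at room temperature, then read at 500 ms integration. Uninduced background subtracted; normalized to DMSO control as percent; mean ± SD, n=3.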

[2] = system: NanoBiT reporter components (myc-LgBiT-IEEVD, SmBiT-CHIP-FLAG); assay: Western blot of lysate protein levels: NanoBiT reporter components; assay type: cell-based; settings: anti-myc or anti-FLAG
[3] = system: dox-inducible NanoBiT reporter in NanoBiT cells; assay: NanoBiT luminescence assay of dox-dependence and signal stability; assay type: cell-based; settings: dox 100 μg/mL, 24 hours
Procedure, shortened: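 HEK293 Flp-In T-REx cells electroporated with a bicistronic myc-LgBiT-IEEVD/SmBiT-CHIP-FLAG vector plus pOG44, selected with 100 µg/mL hygromycin, and cloned. Cells cultured in 96-well plates ±dox 100 μg/mL for 24 h. Live-cell furimazine substrate added in Opti-Mem, 5 min dark at room temperature, then read at 500 ms integration. Uninduced-cell background subtracted; mean ± SD, n=3.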

CHIP TPR domain = settings: cited from earlier work

Question: With `CO[C@H]1/C=C\C=C(/C)C(=O)NC2=CC(=O)C(NCCN(C)C)=C(C[C@@H](C)C[C@H](OC)[C@H](O)[C@@H](C)/C=C(\C)[C@@H]1OC(N)=O)C2=O` [17-DMAG, 17-dimethylaminoethylamino-17-demethoxygeldanamycin] as the compound, how does the “total abundance of Hsp70 in the lysate” value (Hsp70) read?
Answer: Its value is “increased the total abundance of Hsp70 in the lysate; also recorded: induces Hsp70 levels”.

Question: And the “effect on NanoBiT luminescence, single dose” value ([1]; percent of DMSO control)?
Answer: The value was “reduced the luminescence”.

Question: With `CCn1c(=O)/c(=C2\Sc3cc(Cl)ccc3N2C)s/c1=C\c1scc[n+]1Cc1ccccc1.[Cl-]` [JG-98] as the compound, how does the “stability/expression of NanoBiT reporter components” value [2] read?
Answer: The value was “partially destabilized both components of the NanoBiT reporter”.

Question: What about the “effect on NanoBiT luminescence, single dose” value ([1]; percent of DMSO control) of the same compound?
Answer: Its value is “reduced luminescence”.

Question: Which “effect on NanoBiT luminescence, single dose” value ([1]; percent of DMSO control) does the source give for `CCn1c(=O)/c(=C2\SCCN2C)s/c1=C\c1scc[n+]1Cc1ccccc1.[Cl-]` [JG-258] here?
Answer: The value was “but not an inactive control, JG-258, reduced luminescence”.

Question: For `C[C@H]1c2cccc(O)c2C(=O)C2=C(O)[C@]3(O)C(=O)C(C(N)=O)=C(O)[C@@H](N(C)C)[C@@H]3[C@@H](O)[C@@H]21` [dox, doxycycline], which luminescence with dox ([3]; mean ± SD (n=3)) is on record?
Answer: Its luminescence with dox is 47300 ± 1270 RLU.

Question: What about the “fold increase of luminescence compared to control without dox” value ([3]; n=3) of the same compound?
Answer: The value was 31 fold.

Question: What about the “stability/expression of NanoBiT reporter components” value [2] of the same compound?
Answer: The value was “both reporter components were expressed in response to dox, with little background”.

Question: Which “affinity for CHIP in vitro” value (CHIP TPR domain; in vitro, see Figure 1 (FP, adapted from ref 21)) does the source give for Ac-LWWPD here?
Answer: The value was “sub-micromolar affinity”.

Question: What about the “efficacy in the NanoBiT assay” value ([1]; discussion statement, peptide without CPP) of the same compound?
Answer: Its value is “no efficacy”.

Question: With LWWPD as the compound, how does the “binding to CHIP's purified TPR domain relative to IEEVD” value (CHIP TPR domain; FP, peptide in vitro, fold better than IEEVD) read?
Answer: The value was “at least 10 fold”.

Question: For R9-LWWPD, which “reduction of NanoBiT luminescence” value ([1]; 10 μM peptide, 1 hour, normalized to DMSO control, n=3) is on record?
Answer: The value was “approximately 40%”.

Question: And the “effect on NanoBiT luminescence, peptides, single dose” value ([1]; 10 μM, 1 hour, percent of DMSO control, n=3)?
Answer: The value was “cell active inhibitor”.
